Source: ChEMBL document CHEMBL1122319, “Substituted (2-phenoxyphenyl)acetic acids with antiinflammatory activity. 1” (J Med Chem, 1983)

Columns and labels:
Format in all cases: functional
[1] = tested on: Rattus norvegicus; experiment: Reduction in paw swelling at 100 mg/kg po dose in rat using adjuvant arthritis test.
[2] = organism: Rattus norvegicus; experiment: (§1) Potency relative to [2-(2,4-Dichloro-phenoxy)-phenyl]-acetic acid in rat adjuvant arthritis test
[3] = tested on: Rattus norvegicus; experiment: Reduction in paw swelling at 100 mg/kg po dose in rat using adjuvant arthritis test; value is +10 indicates exacerbation of paw swelling.
[4] = tested on: Rattus norvegicus; experiment: Reduction in paw swelling at 100 mg/kg po dose in rat using adjuvant arthritis test; value is +23 indicates exacerbation of paw swelling.
[5] = tested on: Rattus norvegicus; experiment: Reduction in paw swelling at 100 mg/kg po dose in rat using adjuvant arthritis test; value is +8 indicates exacerbation of paw swelling.
[6] = tested on: Rattus norvegicus; experiment: Reduction in paw swelling at 100 mg/kg po dose in rat using adjuvant arthritis test; value is +14 indicates exacerbation of paw swelling.
[7] = organism: Rattus norvegicus; experiment: Minimum ulcerogenic dose(MUD) of the compound.
[8] = organism: Rattus norvegicus; experiment: Minimum ulcerogenic dose(MUD) of the compound;Value ranges from (400-800)
[9] = tested on: Rattus norvegicus; experiment: Reduction in paw swelling at 100 mg/kg po dose in rat using adjuvant arthritis test; value is +12 indicates exacerbation of paw swelling.
[10] = tested on: Rattus norvegicus; experiment: Reduction in paw swelling at 100 mg/kg po dose in rat using adjuvant arthritis test; value is +9 indicates exacerbation of paw swelling.
[11] = organism: Rattus norvegicus; experiment: as §1; remark: listed apart in the source
How it was run: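 Established (therapeutic) adjuvant arthritis test in rats: the drug was given after arthritis had fully developed. Relative potency against the reference standard was derived from a three-dose-level assay based on paw volume changes.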

[12] = tested on: Rattus norvegicus; experiment: Reduction in paw swelling at 100 mg/kg po dose in rat using adjuvant arthritis test; value is +1 indicates exacerbation of paw swelling.
[13] = tested on: Rattus norvegicus; experiment: Reduction in paw swelling at 100 mg/kg po dose in rat using adjuvant arthritis test; value is +13 indicates exacerbation of paw swelling.
[14] = tested on: Rattus norvegicus; experiment: Reduction in paw swelling at 100 mg/kg po dose in rat using adjuvant arthritis test; value is +5 indicates exacerbation of paw swelling.
[15] = tested on: Rattus norvegicus; experiment: Reduction in paw swelling at 100 mg/kg po dose in rat using adjuvant arthritis test; value is +20 indicates exacerbation of paw swelling.

Compound | Reduction [1] | Relative potency [2] | further results
COc1cc(Cl)ccc1Oc1ccc(C)cc1CC(=O)O | 23 | 0.7 | 
Cc1ccc(Oc2ccc(CC(C)C)cc2Cl)c(CC(=O)O)c1 | 19 | 0.2 | 
Cc1ccc(Oc2ccc(Cl)c(Cl)c2)c(CC(=O)O)c1 | 9 |  | 
CCCCCc1ccc(Oc2ccc(C)cc2CC(=O)O)c(Cl)c1 | 23 | 0.3 | 
Cc1ccc(Oc2ccc(C)cc2CC(=O)O)c(Cl)c1 | 35 | 0.4 | 
COc1cccc(Oc2ccc(C)cc2CC(=O)O)c1 |  |  | Reduction [3]: 10
CCc1cc(Cl)ccc1Oc1ccc(C)cc1CC(=O)O | 17 | 0.4 | 
Cc1ccc(Oc2ccc(Cl)cc2)c(CC(=O)O)c1 | 9 | 0.7 | 
OCCc1ccccc1Oc1ccc(Cl)cc1Cl | 32 | 0.7 | 
Cc1ccc(Oc2c(Cl)cccc2CC(=O)O)c(Cl)c1 |  |  | Reduction [4]: 23
O=C(O)Cc1ccccc1Oc1ccc(Br)cc1Br | 29 | 0.8 | 
CCCCc1ccc(Oc2ccc(C)cc2CC(=O)O)c(Cl)c1 | 25 | 0.9 | 
NC(=O)Cc1ccccc1Oc1ccc(Cl)cc1Cl | 33 | 1.3 | 
O=C(O)C(=O)c1ccccc1Oc1ccc(Cl)cc1Cl | 23 | 0.3 | 
CCCCc1ccc(Oc2ccc(C)cc2Cl)c(CC(=O)O)c1 |  |  | Reduction [5]: 8
Cc1ccc(Oc2cc(C)c(C)cc2CC(=O)O)c(Cl)c1 |  |  | Reduction [6]: 14
Cc1cc(Oc2ccc(Cl)cc2CC(=O)O)c(Cl)cc1Cl | 40 | 0.6 | 
CCc1ccc(Oc2ccc(C)cc2CC(=O)O)c(Cl)c1 | 40 | 1.1 | MUD [7]: >800 mg/kg
Cc1ccc(Oc2ccc(Cl)cc2Cl)c(CC(=O)O)c1 | 29 | 0.8 | 
Cc1ccc(Oc2ccc(C(C)(C)C)cc2Cl)c(CC(=O)O)c1 | 34 | 1.6 | MUD [7]: >500 mg/kg
CCC(C)c1ccc(Oc2ccc(C)cc2CC(=O)O)c(Cl)c1 (stereo not drawn) | 42 | 3 | MUD [8]: 800 mg/kg
O=C(O)Cc1ccccc1Oc1ccc(Cl)cc1 | 0 |  | 
Cc1ccc(Oc2ccc(Cl)cc2O)c(CC(=O)O)c1 | 26 |  | 
Cc1ccc(Oc2cc(Cl)ccc2C)c(CC(=O)O)c1 | 15 | 0.2 | 
COc1ccccc1Oc1ccccc1CC(=O)O | 38 | 0.7 | 

Compound | Reduction [1] | Relative potency [2] | further results
O=C(O)Cc1ccccc1Oc1cccc(Cl)c1Cl | 51 |  | 
Cc1ccc(Oc2cc(C)c(Cl)c(C)c2Cl)c(CC(=O)O)c1 | 20 |  | 
Cc1ccc(Oc2cc(Cl)ccc2Cl)c(CC(=O)O)c1 | 32 | 0.4 | 
Nc1ccc(Oc2ccc(Cl)cc2Cl)c(CC(=O)O)c1 | 0 |  | 
O=C(O)Cc1cc(Cl)ccc1Oc1cccc(Cl)c1 | 0 |  | 
COc1cc(Oc2ccc(C)cc2Cl)c(CC(=O)O)cc1C |  |  | Reduction [9]: 12
Cc1ccc(Oc2c(C)cc(Cl)cc2C)c(CC(=O)O)c1 | 14 | 0.3 | 
Cc1ccc(Oc2ccc(-c3ccccc3)cc2Cl)c(CC(=O)O)c1 | 23 | 0.2 | 
CCCc1ccc(Oc2ccc(C)cc2CC(=O)O)c(Cl)c1 | 27 | 0.6 | 
Cc1ccc(Oc2ccc(C(C)C)cc2Cl)c(CC(=O)O)c1 | 30 | 1.6 | 
Cc1ccc(Oc2cc(C)c(Cl)cc2Cl)c(CC(=O)O)c1 | 45 | 0.4 | 
CCCCCCCCCCCc1ccc(Oc2ccc(C)cc2CC(=O)O)c(Cl)c1 | 14% |  | 
Cc1ccc(Oc2cccc(O)c2CC(=O)O)c(Cl)c1 |  |  | Reduction [10]: 9
Cc1ccc(Oc2cccc(Cl)c2C)c(CC(=O)O)c1 | 20 | 0.3 | 
Cc1ccc(Oc2cccc(Cl)c2Cl)c(CC(=O)O)c1 | 13 |  | 
CCc1ccc(Oc2ccccc2CC(=O)O)c(Cl)c1 | 32 | 0.7 | 
Cc1ccc(Oc2ccc(Cl)c(C)c2)c(CC(=O)O)c1 | 9 |  | 
O=C(Cc1ccccc1Oc1ccc(Cl)cc1Cl)NO | 28% |  | Relative potency [11]: 1
Cc1ccc(Oc2cc(C)cc(C)c2C)c(CC(=O)O)c1 | 11 | 0.1 | 
Cc1cc(Oc2ccc(Cl)cc2CC(=O)O)c(Cl)c(C)c1Cl | 41 | 1 | 
Cc1ccc(Oc2cc(C)ccc2CC(=O)O)c(Cl)c1 |  |  | Reduction [12]: 1
Cc1ccc(Oc2cc(C(F)(F)F)cc(C(F)(F)F)c2)c(CC(=O)O)c1 |  |  | Reduction [3]: 10
Cc1ccc(Oc2cc(C)c(Cl)cc2CC(=O)O)c(Cl)c1 |  |  | Reduction [6]: 14
O=C(O)Cc1cc([N+](=O)[O-])ccc1Oc1ccc(Cl)cc1Cl | 9% |  | 
O=C(O)Cc1cc(Cl)ccc1Oc1ccccc1 | 0 |  | 

Compound | Reduction [1] | Relative potency [2] | further results
O=C(O)Cc1cc(Cl)ccc1Oc1ccc(Cl)cc1Cl | 37 | 1 | 
Cc1cc(Cl)ccc1Oc1ccc(Cl)cc1CC(=O)O | 7 |  | 
COc1ccc(CC(=O)O)c(Oc2ccc(C)cc2Cl)c1 |  |  | Reduction [6]: 14
Cc1ccc(Oc2ccc(Cl)cc2CC(=O)O)c(Cl)c1 | 10 |  | 
Cc1ccc(Oc2c(C)cc(Cl)cc2Cl)c(CC(=O)O)c1 | 23 | 0.3 | 
O=C(O)Cc1ccc(Oc2ccc(Cl)cc2Cl)cc1 | 2 |  | 
Cc1ccc(Oc2cc(C)c(Cl)c(C)c2)c(CC(=O)O)c1 | 5 | 0.7 | 
CCCCCCCCCc1ccc(Oc2ccc(C)cc2CC(=O)O)c(Cl)c1 | 8% |  | 
Cc1cc(Oc2ccccc2CC(=O)O)c(Cl)c(C)c1Cl | 34 | 1.2 | 
Cc1cc(Cl)ccc1Oc1ccccc1CC(=O)O | 0 |  | 
CCCCCCCCCCCCc1ccc(Oc2ccc(C)cc2CC(=O)O)c(Cl)c1 | 26% | 0.3 | 
Cc1ccc(Oc2cc(C(F)(F)F)ccc2Cl)c(CC(=O)O)c1 | 29 | 3 | 
O=C(O)/C=C/c1ccccc1Oc1ccc(Cl)cc1Cl |  |  | Reduction [5]: 8
Cc1ccc(Oc2c(C)cccc2Cl)c(CC(=O)O)c1 | 26 | 0.5 | 
CCOC(=O)Cc1ccccc1Oc1ccc(Cl)cc1Cl | 34 | 0.5 | 
O=C(O)Cc1ccccc1Oc1c(Cl)cccc1Cl | 20 |  | 
CCc1ccc(Oc2ccc(C)cc2Cl)c(CC(=O)O)c1 |  |  | Reduction [13]: 13
O=C(O)Cc1cc(Cl)ccc1Oc1cc(Cl)ccc1Cl | 40 | 1 | 
Cc1ccc(Oc2cc(C)c(C)cc2Cl)c(CC(=O)O)c1 | 46 | 0.4 | 
Cc1ccc(Oc2ccc(C(F)(F)F)cc2CC(=O)O)c(Cl)c1 | 0 |  | 
Nc1ccc(Oc2ccccc2CC(=O)O)c(Cl)c1 |  |  | Reduction [14]: 5
Cc1ccc(Oc2cc(O)ccc2CC(=O)O)c(Cl)c1 |  |  | Reduction [15]: 20
O=C(O)Cc1ccccc1Oc1ccc(Cl)cc1[N+](=O)[O-] | 4% |  | 
O=C(O)Cc1ccccc1Oc1ccc(Cl)cc1Cl [FENCLOFENAC] | 36 | 1 | MUD [8]: 800 mg/kg
